The M2OR odorant receptor database
Substitutions are numbered along the chain they refer to.

Assays:
Conditions in all cases: stereoisomer not certain
[1] = tested on: T1, O5AP2 A105T
T1 sequence (whole entry): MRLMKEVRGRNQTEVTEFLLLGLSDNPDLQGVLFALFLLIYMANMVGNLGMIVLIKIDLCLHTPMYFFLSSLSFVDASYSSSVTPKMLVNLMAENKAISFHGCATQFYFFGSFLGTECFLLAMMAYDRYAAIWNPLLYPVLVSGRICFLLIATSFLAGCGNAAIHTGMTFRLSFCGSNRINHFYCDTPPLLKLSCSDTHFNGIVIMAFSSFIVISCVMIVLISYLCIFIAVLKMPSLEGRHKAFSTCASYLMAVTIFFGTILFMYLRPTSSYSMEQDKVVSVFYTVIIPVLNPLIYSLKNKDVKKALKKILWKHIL
Procedure, shortened: (§1)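 Values were gathered from published papers (main text and supplementary material), with extra details requested from the original authors when needed, and checked for typos and inconsistencies. Each receptor–molecule pair is called responsive (active) if the original authors judged the measured signal statistically different from baseline, and non-responsive (inactive) otherwise. Assay methods varied by source, often transient mammalian cell-line luciferase assays. Recorded details include cell line, G-protein, co-transfected protein and tags.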

[2] = tested on: T2, O5AU1
T2 sequence (whole entry): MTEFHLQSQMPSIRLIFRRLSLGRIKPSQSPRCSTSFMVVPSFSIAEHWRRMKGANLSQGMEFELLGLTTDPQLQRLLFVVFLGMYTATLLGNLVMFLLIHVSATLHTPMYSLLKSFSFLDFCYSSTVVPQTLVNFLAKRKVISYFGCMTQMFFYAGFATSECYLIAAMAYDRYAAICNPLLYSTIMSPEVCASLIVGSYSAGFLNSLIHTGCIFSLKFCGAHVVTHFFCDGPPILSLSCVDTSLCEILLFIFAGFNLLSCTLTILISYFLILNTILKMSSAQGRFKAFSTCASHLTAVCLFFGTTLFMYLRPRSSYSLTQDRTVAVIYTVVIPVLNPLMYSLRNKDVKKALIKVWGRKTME
Procedure, shortened: as §1

[3] = tested on: T3, O5H14
T3 sequence (whole entry): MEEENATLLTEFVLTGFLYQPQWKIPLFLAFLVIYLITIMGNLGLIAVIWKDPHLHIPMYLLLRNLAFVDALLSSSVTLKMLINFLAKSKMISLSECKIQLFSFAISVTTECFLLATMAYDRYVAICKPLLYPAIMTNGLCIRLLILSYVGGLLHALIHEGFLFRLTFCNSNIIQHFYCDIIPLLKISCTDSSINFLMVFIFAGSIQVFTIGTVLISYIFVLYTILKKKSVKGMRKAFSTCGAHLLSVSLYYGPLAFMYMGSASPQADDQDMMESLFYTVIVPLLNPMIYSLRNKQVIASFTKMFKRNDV
Procedure, shortened: as §1

[4] = tested on: T4, O5H15 V108I S148T T167S
T4 sequence (whole entry): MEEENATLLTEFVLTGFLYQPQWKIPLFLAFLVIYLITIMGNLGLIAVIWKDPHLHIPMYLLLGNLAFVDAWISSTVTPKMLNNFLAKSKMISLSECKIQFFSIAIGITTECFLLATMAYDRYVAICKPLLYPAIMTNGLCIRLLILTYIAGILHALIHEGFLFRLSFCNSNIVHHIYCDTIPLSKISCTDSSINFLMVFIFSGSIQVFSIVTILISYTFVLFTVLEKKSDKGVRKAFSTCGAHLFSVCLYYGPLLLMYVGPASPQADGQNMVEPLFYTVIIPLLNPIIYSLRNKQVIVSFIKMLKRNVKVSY
Procedure, shortened: as §1

[5] = tested on: T5, O6C65 T222A
T5 sequence (whole entry): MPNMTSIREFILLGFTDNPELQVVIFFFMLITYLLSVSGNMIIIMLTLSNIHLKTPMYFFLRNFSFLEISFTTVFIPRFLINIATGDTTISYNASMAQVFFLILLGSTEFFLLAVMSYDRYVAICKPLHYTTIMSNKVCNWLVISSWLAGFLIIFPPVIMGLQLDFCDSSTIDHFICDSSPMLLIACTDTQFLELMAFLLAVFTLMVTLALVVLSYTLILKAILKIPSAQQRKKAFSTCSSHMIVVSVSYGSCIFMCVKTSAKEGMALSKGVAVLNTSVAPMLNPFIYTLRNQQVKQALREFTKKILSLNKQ
Procedure, shortened: as §1

[6] = tested on: T6, O6C70 L181P
T6 sequence (whole entry): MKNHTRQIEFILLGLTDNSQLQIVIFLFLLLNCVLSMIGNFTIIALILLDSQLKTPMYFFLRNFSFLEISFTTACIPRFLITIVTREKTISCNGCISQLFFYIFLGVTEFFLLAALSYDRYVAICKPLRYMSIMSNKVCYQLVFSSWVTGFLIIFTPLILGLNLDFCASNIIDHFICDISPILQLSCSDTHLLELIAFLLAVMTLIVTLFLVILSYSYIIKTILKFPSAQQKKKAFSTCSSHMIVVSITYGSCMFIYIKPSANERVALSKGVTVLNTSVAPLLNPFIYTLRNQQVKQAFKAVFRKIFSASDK
Procedure, shortened: as §1

[7] = tested on: T7, O7E24 S193F P242S
T7 sequence (whole entry): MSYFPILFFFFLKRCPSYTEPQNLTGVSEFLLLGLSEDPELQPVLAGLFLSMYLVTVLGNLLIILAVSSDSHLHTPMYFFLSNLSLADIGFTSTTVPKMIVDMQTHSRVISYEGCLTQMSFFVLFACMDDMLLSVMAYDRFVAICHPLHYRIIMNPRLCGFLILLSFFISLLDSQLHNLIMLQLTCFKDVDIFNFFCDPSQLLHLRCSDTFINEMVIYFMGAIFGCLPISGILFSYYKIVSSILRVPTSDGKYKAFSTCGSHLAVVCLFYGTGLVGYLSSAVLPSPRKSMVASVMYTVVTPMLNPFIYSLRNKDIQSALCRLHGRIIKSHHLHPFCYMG
Procedure, shortened: as §1

[8] = tested on: T8, O7E24
T8 sequence (whole entry): T7 sequence (whole entry) with F193S
Procedure, shortened: as §1

[9] = target: T9, OR10A2 (Homo sapiens) (UniProt Q9H208)
T9 sequence (whole entry): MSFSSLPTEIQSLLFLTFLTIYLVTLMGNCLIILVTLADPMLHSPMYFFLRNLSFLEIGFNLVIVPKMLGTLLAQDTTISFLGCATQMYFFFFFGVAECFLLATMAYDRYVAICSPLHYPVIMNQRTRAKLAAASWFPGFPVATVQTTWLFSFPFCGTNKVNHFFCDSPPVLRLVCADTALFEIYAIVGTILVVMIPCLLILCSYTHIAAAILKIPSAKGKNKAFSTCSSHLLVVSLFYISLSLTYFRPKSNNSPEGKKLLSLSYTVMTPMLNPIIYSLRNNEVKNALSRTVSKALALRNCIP
Procedure, shortened: as §1

[10] = target: T10, OR10A3 (Homo sapiens) (UniProt P58181)
T10 sequence (whole entry): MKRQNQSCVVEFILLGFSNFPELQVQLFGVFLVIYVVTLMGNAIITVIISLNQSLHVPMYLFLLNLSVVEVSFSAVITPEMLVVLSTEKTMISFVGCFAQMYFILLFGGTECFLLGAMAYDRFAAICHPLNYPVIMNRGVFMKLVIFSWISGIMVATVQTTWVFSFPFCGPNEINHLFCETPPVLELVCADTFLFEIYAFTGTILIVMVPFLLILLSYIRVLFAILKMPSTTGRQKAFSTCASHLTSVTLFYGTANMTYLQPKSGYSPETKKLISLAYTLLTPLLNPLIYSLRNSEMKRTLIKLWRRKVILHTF
Procedure, shortened: as §1

[11] = target: T11, OR10A4 (Homo sapiens) (UniProt Q9H209)
T11 sequence (whole entry): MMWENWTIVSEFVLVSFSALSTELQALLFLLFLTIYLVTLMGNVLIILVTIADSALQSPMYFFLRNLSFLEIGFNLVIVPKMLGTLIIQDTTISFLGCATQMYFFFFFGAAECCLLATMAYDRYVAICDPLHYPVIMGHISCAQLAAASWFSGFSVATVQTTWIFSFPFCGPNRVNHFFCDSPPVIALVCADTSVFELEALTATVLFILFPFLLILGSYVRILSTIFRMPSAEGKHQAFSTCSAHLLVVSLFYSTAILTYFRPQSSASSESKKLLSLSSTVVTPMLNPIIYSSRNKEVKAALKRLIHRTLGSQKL
Procedure, shortened: as §1

[12] = target: T12, OR10A5 (Homo sapiens) (UniProt Q9H207)
T12 sequence (whole entry): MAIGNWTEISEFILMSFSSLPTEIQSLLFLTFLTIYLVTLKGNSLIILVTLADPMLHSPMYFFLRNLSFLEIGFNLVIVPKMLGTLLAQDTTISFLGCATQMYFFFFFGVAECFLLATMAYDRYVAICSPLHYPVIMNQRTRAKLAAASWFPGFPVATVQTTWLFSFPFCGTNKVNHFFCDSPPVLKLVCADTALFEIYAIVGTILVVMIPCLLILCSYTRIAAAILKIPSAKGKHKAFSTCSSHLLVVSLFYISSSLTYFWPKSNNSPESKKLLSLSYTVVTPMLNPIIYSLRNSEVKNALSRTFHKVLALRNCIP
Procedure, shortened: as §1

[13] = target: T13, OR10A6 (Homo sapiens) (UniProt Q8NH74)
T13 sequence (whole entry): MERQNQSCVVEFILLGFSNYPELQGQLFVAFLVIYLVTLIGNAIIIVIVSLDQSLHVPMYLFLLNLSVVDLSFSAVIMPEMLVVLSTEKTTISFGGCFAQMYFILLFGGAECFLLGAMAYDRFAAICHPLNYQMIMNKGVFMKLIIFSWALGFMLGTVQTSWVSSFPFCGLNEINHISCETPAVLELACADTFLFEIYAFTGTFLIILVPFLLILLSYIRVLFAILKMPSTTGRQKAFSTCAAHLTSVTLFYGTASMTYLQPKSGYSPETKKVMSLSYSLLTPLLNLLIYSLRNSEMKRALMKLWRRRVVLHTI
Procedure, shortened: as §1

[14] = target: T14, OR10A7 (Homo sapiens) (UniProt Q8NGE5)
T14 sequence (whole entry): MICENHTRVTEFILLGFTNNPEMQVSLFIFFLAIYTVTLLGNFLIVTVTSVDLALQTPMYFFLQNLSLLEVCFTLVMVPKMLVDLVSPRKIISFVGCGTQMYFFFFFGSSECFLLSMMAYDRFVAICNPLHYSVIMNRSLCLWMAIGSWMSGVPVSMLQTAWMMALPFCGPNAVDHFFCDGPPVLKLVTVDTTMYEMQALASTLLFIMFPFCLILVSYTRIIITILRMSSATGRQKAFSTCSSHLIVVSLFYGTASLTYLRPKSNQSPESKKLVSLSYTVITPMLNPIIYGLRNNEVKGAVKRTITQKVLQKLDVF
Procedure, shortened: as §1

[15] = target: T15, OR10AD1 (Homo sapiens) (UniProt Q8NGE0)
T15 sequence (whole entry): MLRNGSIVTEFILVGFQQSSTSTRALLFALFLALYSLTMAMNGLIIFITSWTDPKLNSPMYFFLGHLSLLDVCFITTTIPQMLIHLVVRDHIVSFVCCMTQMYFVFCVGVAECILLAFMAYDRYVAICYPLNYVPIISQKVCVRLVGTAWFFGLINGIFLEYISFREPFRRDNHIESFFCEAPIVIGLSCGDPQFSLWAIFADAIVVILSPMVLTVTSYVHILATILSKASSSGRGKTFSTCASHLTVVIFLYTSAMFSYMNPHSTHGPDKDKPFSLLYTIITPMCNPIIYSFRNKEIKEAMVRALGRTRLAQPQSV
Procedure, shortened: as §1

[16] = target: T16, OR10AG1 (Homo sapiens) (UniProt Q8NH19)
T16 sequence (whole entry): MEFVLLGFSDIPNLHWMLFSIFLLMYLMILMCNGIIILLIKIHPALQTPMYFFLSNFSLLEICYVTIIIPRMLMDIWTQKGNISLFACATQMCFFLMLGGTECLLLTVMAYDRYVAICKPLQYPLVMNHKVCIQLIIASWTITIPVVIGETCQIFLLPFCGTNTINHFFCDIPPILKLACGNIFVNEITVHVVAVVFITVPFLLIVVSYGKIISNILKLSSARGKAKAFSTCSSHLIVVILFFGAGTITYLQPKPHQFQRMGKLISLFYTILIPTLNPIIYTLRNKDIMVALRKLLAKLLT
Procedure, shortened: as §1

[17] = target: T17, OR10C1 (Homo sapiens) (UniProt Q96KK4)
T17 sequence (whole entry): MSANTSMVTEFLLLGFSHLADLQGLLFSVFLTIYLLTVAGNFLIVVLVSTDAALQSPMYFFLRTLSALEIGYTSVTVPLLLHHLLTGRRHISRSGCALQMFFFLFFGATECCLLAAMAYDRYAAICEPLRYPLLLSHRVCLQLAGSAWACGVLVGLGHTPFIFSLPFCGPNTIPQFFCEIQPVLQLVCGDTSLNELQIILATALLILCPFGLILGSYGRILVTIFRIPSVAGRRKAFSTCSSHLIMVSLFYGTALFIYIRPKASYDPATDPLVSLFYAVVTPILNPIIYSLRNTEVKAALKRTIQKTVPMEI
Procedure, shortened: as §1

[18] = target: T18, OR10D3 (Homo sapiens) (UniProt Q8NH80)
T18 sequence (whole entry): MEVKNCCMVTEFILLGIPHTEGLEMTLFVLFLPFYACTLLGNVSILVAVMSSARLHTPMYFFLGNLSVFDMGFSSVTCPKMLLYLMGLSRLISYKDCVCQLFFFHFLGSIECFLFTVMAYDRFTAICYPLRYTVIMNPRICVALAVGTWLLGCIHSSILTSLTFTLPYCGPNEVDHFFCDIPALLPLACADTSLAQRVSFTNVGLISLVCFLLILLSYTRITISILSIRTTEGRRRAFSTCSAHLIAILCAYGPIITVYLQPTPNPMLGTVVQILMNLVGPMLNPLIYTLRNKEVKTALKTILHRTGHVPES
Procedure, shortened: as §1

Measured: odorant receptor agonist call

CC1=C(O)C(=O)C(C)O1 (stereo not drawn)
inactive: all assays above
